# Measured values taken from PubChem BioAssay.
# Unmarked numbers belong to inactive results. Inconclusive results are not listed. Active and inactive are the calls of the source.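 The calls were made as follows, unless noted: active = inhibition over a set limit, the all-compound mean plus 3 SD, in both replicate runs; inconclusive = over that limit in just one replicate run; inactive = at or under that limit in both runs.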
# What was measured:
# [1] = S. cerevisiae growth inhibition in permissive medium (OD615), pilot counter-assay for S. cerevisiae lifespan shortening project, permissive growth control (AID 705;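 active = growth inhibition above 25% in both replicates, a cutoff set 3 SD above the mean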); conditions: OD615, 24 h, at 10 µM, stronger effect = higher value
# Outline: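 Timing: 24 h exposure, 30 °C / Material: Saccharomyces cerevisiae strain carrying genetically modified DeaD replicative-lifespan system / Signal: OD at 615 nm / Compound: 10 µM single dose, 0.25% DMSO / Medium: SC raffinose/galactose permissive medium / Evaluation: reduction in yeast growth (OD615)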
# [2] = S. cerevisiae growth inhibition in restrictive medium, OD615, pilot screen, restrictive growth control, yeast lifespan reduction project (AID 706;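 active = growth inhibition above a set limit, 3 SD over mean compound inhibition, in both replicates, cut at about 43% in these data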;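 also: modified DeaD lifespan yeast strain shifted to restrictive glucose medium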); conditions: OD615, 48 h, at 10 µM, stronger effect = higher value
# Outline: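 System: Engineered S. cerevisiae DeaD strain | Detection: OD615 | Buffer or medium: CSMM-D glucose medium | Doses: 10 µM compound, 0.25% DMSO | Timing: 4 h pre-growth plus 48 h compound exposure, 30 °C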
# [3] = doxorubicin toxicity protection in MRP-1 cells – H69AR cells, CellTiter-Glo, duplicate, MRP-1 activator project, pilot screen (AID 807;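 active = viability increase at or above a cutoff of the median across tested compounds plus 3 SD, cut at about 8.5% in these data, passing the limit was not always enough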;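 also: compound pretreatment 18-22 h then 72 h combined with doxorubicin; 0% = doxorubicin alone and 100% = vehicle without doxorubicin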); conditions: H69AR viability with doxorubicin, CellTiter-Glo luminescence; at 10 µM; stronger effect = higher value
# [4] = viability of HCT116 without oncogenic beta-catenin – human colon tumor cells, pilot screen (AID 823;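 active = cell viability at or below a set limit in both duplicate runs, the limit being the all-compound median minus 4 SD, cut at about 23% in these data, passing the limit was not always enough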;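 also: 0% = wells killed by 20 µM Hyamine and 100% = untreated DMSO cell wells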); conditions: HCT116 beta-catenin knockout viability, CellTiter-Glo, 60 h; at 10 µM; stronger effect = lower value
# [5] = viability of PTEN-null HCT116 cells – cell-based, HCT116 clonal line, CellTiter-Glo, pilot screen (AID 824;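 active = viability at or below 27.92% in each of two runs, the all-compound median minus 4 SD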;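 also: 0% = 20 µM Hyamine control and 100% = vehicle cell control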); conditions: HCT116 PTEN-deleted viability, 60 h, at 10 µM, stronger effect = lower value
# [6] = RAM pathway blockade in budding yeast – dse1pr::URA3 reporter, 5-FOA selection, pilot screen (AID 869);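 also: 0% = DMSO wells with no growth and 100% = 10 µM 1-NA-PP1 with full growth; RAM network block rescues cells from 5-FOA so hits raise OD615 growth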; conditions: S. cerevisiae dse1pr::URA3 5-FOA growth, OD615, 2 d; at 10 µM; stronger effect = higher value; strain carries analog-sensitive mutant Cbk1 kinase
# [7] = RAM signaling pathway blockade in yeast – S. cerevisiae, Pdr1DBD-CYC8 efflux-inhibited sensitized strain, primary screen (AID 1298;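 active = RAM network inhibition above 8.4% in each of two replicates, 3 SD over the compound average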;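 also: 0% = DMSO untreated cells without growth and 100% = 10 µM 1-NA-PP1 full growth; higher means more yeast growth rescued from 5-FOA killing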); conditions: S. cerevisiae cbk1-as DSE1-URA3 strain, 5-FOA growth OD615, 2 d; at 50 µM; stronger effect = higher value
Structure (SMILES),growth inhibition [1] [%],growth inhibition [2] [%],viability increase [3] [%],viability [4],viability [5],inhibition [6] [%],RAM network inhibition [7] [%]
c1ccc(-c2ccccc2-n2cnnn2)cc1,4.66,3.99,-0.54,97.3%,95.3%,1.77,0.51
Fc1cc2nc(-c3ccncc3)[nH]c2cc1F,-7.19,-19.1,-1.54,109%,94.6%,0.625,2.24
COc1ccc(C2c3c(oc4ccccc4c3=O)C(=O)N2c2ccccn2)cc1 (configuration not stated),-12.9,-7.65,-0.92,90.9%,91%,3.71,4.85
Cc1noc(C(=O)Nc2c(C)n(C)n(-c3ccccc3)c2=O)c1Cl,-13.3,-16.6,-2.04,95%,98.7%,1.79,0.38
O=C(CCS(=O)(=O)c1cccs1)NC1CCCCCC1,-2.95,-4.64,-0.19,94.6%,92.7%,1.29,5.23
CCN(CC)CCN1C(=O)C2C3c4ccccc4C(c4ccccc43)C2C1=O (configuration not stated),-2.27,-2.01,-2.46,96.5%,95.4%,0.035,1.71
Cc1ccc(-c2nc(CS(=O)CC(=O)NC3CCC(C)CC3)c(C)o2)cc1 (configuration not stated),2.73,11.8,1.29,84.8%,94.8%,0.76,2.42
Cc1cc(NC(=O)c2cc(-c3cccs3)nc3ccccc23)no1,3.04,-5.12,-6.62,29.3%,30.9%,2.11,8.27
CN1CCCc2cc3c(C(F)(F)F)cc(=O)oc3nc21,-5.06,5.85,-1.33,94.2%,102%,1.14,1.82
CN1CCN(Cc2c(O)ccc3c(=O)c(Oc4ccccc4Cl)c(C(F)(F)F)oc23)CC1,-4.67,12.6,-0.67,98%,96.7%,0.13,1.25
O=C(c1oc(=O)c2ccccc2c1-c1ccccc1)N1CCC(O)CC1,-2.27,-0.17,-2.96,97.6%,91.6%,1.25,1.92
CC(C)n1c(CCCO)nc2ccccc21,-11.3,-5.23,-1.64,95.7%,88.1%,0.93,0.19
COc1ccc(S(=O)(=O)Cc2ccc(C(=O)N3CCN(c4cccc(C)c4C)CC3)o2)cc1,-1.63,-1.19,-5.44,13% (active),17.6% (active),1.52,3.74
Cc1nnc(NC(=O)CCCCCN2C(=O)C3C4C=CC(C4)C3C2=O)s1 (configuration not stated),-10.6,-1.29,1.66,96.7%,102%,-0.595,3.05
COCCN1C=C(C(=O)OC)C(c2cc(Br)c(OC)c(OC)c2)C(C(=O)OC)=C1,1.89,-0.035,-2.7,80.8%,71.9%,2.16,8.73
CC1(C)CC(NC(=O)C23CCC(C)(C(=O)C2)C3(C)C)CC(C)(C)N1 (configuration not stated),-4.15,-6.33,-0.11,96.2%,95.1%,2.67,3.01
